Sampled rows, rich in hits. Any-hit rate of the full collection: about 2.7%.
PAFAH1B3 inh: inhibitors of human PAFAH1B3. AID 492972. inhibition, % at 3.39 µM. recombinant PAFAH1B3, FP-rhodamine probe, fluorescence polarization. hit rate 0.28% among 340,000;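 active = inhibition above the screen-wide average of all tested compounds plus 3 SD, cut at about 25% in these data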
Target sequence (Q15102 whole entry, looked up): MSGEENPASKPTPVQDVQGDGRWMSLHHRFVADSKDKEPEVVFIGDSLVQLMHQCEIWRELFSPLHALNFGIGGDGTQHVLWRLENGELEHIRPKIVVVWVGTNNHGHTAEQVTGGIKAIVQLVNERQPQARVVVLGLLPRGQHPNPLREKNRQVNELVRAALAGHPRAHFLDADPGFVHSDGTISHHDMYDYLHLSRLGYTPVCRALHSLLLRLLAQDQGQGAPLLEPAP
PAFAH1B2 inh: blocks human PAF acetylhydrolase 1b catalytic subunit 2. P68402. recombinant PAFAH1B2, FP-rhodamine activity probe, fluorescence polarization. inhibition, % at 3.39 µM. hit rate 1.2% among 340,000. AID 492953;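 active = inhibition above the mean of all tested compounds plus 3 SD, cut at about 24% in these data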
Target sequence (P68402 whole entry, looked up): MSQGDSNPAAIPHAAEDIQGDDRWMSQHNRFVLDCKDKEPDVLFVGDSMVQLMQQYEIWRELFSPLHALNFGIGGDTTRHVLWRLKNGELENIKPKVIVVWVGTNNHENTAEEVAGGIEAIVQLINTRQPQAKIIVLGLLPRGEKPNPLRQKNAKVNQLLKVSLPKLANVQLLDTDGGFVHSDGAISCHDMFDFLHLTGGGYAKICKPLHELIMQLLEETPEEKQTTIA
pPAFAH inh: pPAFAH (human) enzyme inhibition | inhibition, % at 3.39 µM | recombinant pPAFAH, FP-rhodamine probe fluorescence polarization | hit rate 1.5% among 330,000 | Q13093;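 active = inhibition above the mean inhibition across the screen plus 3 SD, cut at about 25% in these data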;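 also: inhibitors block binding of the rhodamine activity-based probe so polarization drops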
ARFGAP1 inhibitor: rat ARFGAP1 inhibition; Q62848; Arfgap1-stimulated ARF1 GTP hydrolysis, GDP FP detection; inhibition, % at 16.5 µM; hit rate 0.26% among 360,000; AID 651572;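 active = inhibition above a per-plate limit, mean inhibition of low control wells plus 3 SD, cut at about 25% in these data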
Target sequence (Q62848 1-136 limits assumed): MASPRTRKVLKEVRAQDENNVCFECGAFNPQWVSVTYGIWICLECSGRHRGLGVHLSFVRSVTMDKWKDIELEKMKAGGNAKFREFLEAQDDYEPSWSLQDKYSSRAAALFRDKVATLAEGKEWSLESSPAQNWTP
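Material: truncated rat Arfgap1 GAP domain; Incubation: compound-enzyme preincubation 20 min, reaction 120 min, detection 60 min, 25 °C; Read-out: percent inhibition of Arfgap1-stimulated GTP hydrolysis; Technique: FP, GDP Alexa 633 tracer displaced from anti-GDP antibody, 620/688 nm; Controls: No-Arfgap1 wells (100%) versus DMSO full-reaction wells (0%); Replication: single well per compound.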
ASAP1 GAP inh: ASAP1 ArfGAP inhibition; ASAP1-stimulated ARF1 GTP hydrolysis, GDP FP detection; inhibition, % at 16.5 µM; hit rate 0.19% among 360,000; in the data active = inhibition above about 25%
PAFAH2 inh: inhibitors of human PAFAH2; Q99487; recombinant PAFAH2, FP-rhodamine activity probe, fluorescence polarization; inhibition, % at 3.39 µM; hit rate 0.99% among 340,000;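 active = inhibition above the mean over all tested compounds plus 3 SD, cut at about 30% in these data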;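 also: inhibitors block probe labeling of enzyme so polarization drops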
pPAFAH confirm: confirmation of human plasma PAF acetylhydrolase (pPAFAH) inhibitors; shares compounds with pPAFAH inh; recombinant pPAFAH, FP-Rh probe fluorescence polarization; inhibition, % at 3.39 µM; hit rate 72% among 2,300; AID 463230;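 active = mean inhibition of the triplicate above the hit cutoff set for the earlier primary screen, cut at about 25% in these data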
PAFAH2 FP conf: PAFAH2 (human) inhibition, confirmed | shares compounds with PAFAH2 inh | recombinant PAFAH2, FP-rhodamine activity probe, fluorescence polarization | inhibition, % at 3.39 µM | hit rate 65% among 2,300 | AID 493030;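 active = mean inhibition over three repeats above a set limit taken from the earlier primary screen, cut at about 30% in these data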;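 also: inhibitor blocks binding of rhodamine activity probe so polarization falls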
PAFAH1B3 conf FP: PAFAH1B3 (human) inhibition, confirmed | AID 493032 | recombinant PAFAH1B3, FP-Rh activity-based probe, fluorescence polarization | inhibition, % at 3.39 µM | shares compounds with PAFAH1B3 inh | hit rate 30% among 390;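 active = average inhibition over triplicate runs above the hit cutoff set in the earlier primary screen, cut at about 25% in these data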
ASAP1 GAP conf: ASAP1 inhibition confirmed; ASAP1-stimulated Arf1 GTPase, GDP fluorescence polarization; shares compounds with ASAP1 GAP inh; hit rate 37% among 620; AID 624431; inhibition, % at 16.5 µM;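 active = mean inhibition over triplicates exceeds the hit threshold derived for the earlier primary screening run, cut at about 25% in these data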
Large screens that a line does not name were inactive (follow-up assays come after a bar, where shown).

CC(C)N(C[C@@H]1CSCCS(=O)(=O)N1)C(C)C	none (no result: PAFAH1B3 inh, PAFAH1B2 inh, pPAFAH inh, PAFAH2 inh)
Cc1ccc2nc(-c3ccc(Br)o3)oc(=O)c2c1	PAFAH2 inh 66 | PAFAH2 FP conf 66
CN(C(=O)[C@@H](Cc1ccccc1)NC(=O)[C@H]1O[C@@H](n2ccc(=O)[nH]c2=O)[C@H](O)[C@@H]1O)C1CCCCC1	none (no result: PAFAH1B3 inh, PAFAH1B2 inh, pPAFAH inh, PAFAH2 inh)
Cc1cccc(C)c1NC(=O)CN1C(=O)NC(C)(C2CC2)C1=O (stereo not drawn)	none
O=C(O)Cc1c[nH]c2ccccc12	none (no result: ARFGAP1 inhibitor)
O=S1(=O)C=C[C@@H](COCc2ccccc2)N1Cc1ccc(Br)cc1	none (no result: PAFAH1B3 inh, PAFAH1B2 inh, pPAFAH inh, PAFAH2 inh)
CCc1cc2c(=O)oc(-c3ccc(Br)cc3)nc2s1	PAFAH2 inh 78.4 (no result: pPAFAH inh) | PAFAH2 FP conf 67.2
CNc1ccc(/C=C(\CCC(=O)O)c2nc3ccccc3s2)cc1[N+](=O)[O-]	PAFAH1B2 inh 96, pPAFAH inh 49, ASAP1 GAP inh 30 | pPAFAH confirm 38 | ASAP1 GAP conf 52
CCCCC(=O)NC(c1ccc(Cl)cc1)c1ccc2cccnc2c1O (stereo not drawn)	none
O=C(COC(=O)c1ccccc1)NCc1cccs1	PAFAH2 inh 36.4 | PAFAH2 FP conf inactive
COc1ccc(NC(=O)c2cc3c(-c4ccc(OC)c(OC)c4)nn(C)c3s2)cc1OC	pPAFAH inh 46, ASAP1 GAP inh 32 | pPAFAH confirm 43 | ASAP1 GAP conf 58
Cn1ccc(C(=O)OCC(=O)Nc2cccc(Cl)c2)n1	PAFAH2 inh 83.2 | PAFAH2 FP conf 78.1
O=C(CN(C(=O)c1csnn1)c1cccc(F)c1)NCc1ccc2c(c1)OCO2	none
O=C(O)CN1C(=O)/C(=C\c2cc(Br)ccc2OCc2ccc(Cl)cc2)SC1=S	PAFAH2 inh 32 (no result: pPAFAH inh) | PAFAH2 FP conf inactive
O=C(c1cc(-c2ccc(Cl)cc2Cl)on1)N1CCOCC1	PAFAH2 inh 37 | PAFAH2 FP conf inactive
COc1ccc2oc(C(=O)OCC(=O)Nc3ccccc3)c(C)c2c1	PAFAH2 inh 61 | PAFAH2 FP conf 52
Cc1cc(C)c(S(=O)(=O)N2CCC(C(=O)NCc3ccncc3)CC2)c(C)c1	PAFAH2 inh 101.3 | PAFAH2 FP conf inactive
CCc1cc2c(=O)[nH]c(-c3ccncc3)nc2s1	none
COc1cc(CNC(=O)Nc2nc(C(N)Cc3ccc(C(F)(F)F)cc3)cs2)cc(OC)c1OC (stereo not drawn)	none (no result: PAFAH1B3 inh, PAFAH1B2 inh, pPAFAH inh, PAFAH2 inh)
Cc1c(C)c2ccc(OCC(=O)NCCCn3ccnc3)c(C)c2oc1=O	none
Cn1nccc1C(=O)OCC(=O)Nc1ccc(S(N)(=O)=O)cc1	none
COC(=O)c1ccc2nc(-c3ccco3)c(Cc3ccsc3)n2c1	none (no result: PAFAH1B3 inh, PAFAH1B2 inh, pPAFAH inh, PAFAH2 inh)
COc1cc([N+](=O)[O-])ccc1-c1ccc(/C=C2\C(=O)ON=C2c2ccccc2)o1	PAFAH2 inh 29.8 (no result: pPAFAH inh) | PAFAH2 FP conf inactive
Cc1ccc(NC(=O)COC(=O)/C=C/c2ccc(Br)o2)cc1S(=O)(=O)N(C)C	PAFAH2 inh 64 | PAFAH2 FP conf 59
COc1ccc(CC(=O)N/N=C(\C)CC(=O)Nc2ccc(N(C)C)cc2)cc1	none
Cc1ccn(C(=O)c2ccc(NC(=O)CC(C)C)cc2)n1	PAFAH2 inh 62 | PAFAH2 FP conf 56
CN(C)S(=O)(=O)c1cccc(NC(=O)COC(=O)/C=C/c2ccc([N+](=O)[O-])cc2)c1	PAFAH2 inh 34 | PAFAH2 FP conf inactive
OCCC(N1CCOCC1)C(O)(c1ccccc1)c1ccccc1 (stereo not drawn)	none (no result: PAFAH1B3 inh, PAFAH1B2 inh, pPAFAH inh, PAFAH2 inh)
Cc1ccc(S(=O)(=O)N2CCOCC2)cc1NC(=O)COC(=O)c1cnc(Cl)c(Cl)c1	none (no result: pPAFAH inh)
O=[N+]([O-])c1ccc(/C=N/NS(=O)(=O)c2ccc(Cl)cc2)o1	none
COc1ccccc1NC(=O)c1ccccc1NS(=O)(=O)c1cccs1	PAFAH2 inh 44 | PAFAH2 FP conf 40
O=C(NC1CCCC1)N[C@@H]1C=C[C@@H](CC(=O)N2CCOCC2)O[C@@H]1CO	none (no result: PAFAH1B3 inh, PAFAH1B2 inh, pPAFAH inh, PAFAH2 inh)
O=C(COC(=O)c1ccc(OC(F)F)cc1)NCc1cccs1	PAFAH2 inh 55.7 | PAFAH2 FP conf inactive
COC(=O)C1=C(C)N(C)C(=NCc2ccccc2C(F)(F)F)NC1c1ccc(F)cc1 (stereo not drawn)	none (no result: PAFAH1B3 inh, PAFAH1B2 inh, pPAFAH inh, PAFAH2 inh)
O=[N+]([O-])c1cc(Cl)cc(/C=N/Nc2nc3ccccc3s2)c1O	PAFAH2 inh 65.0 | PAFAH2 FP conf 46.0
O=C1NN(CCO)C(=S)Nc2ccccc21	none (no result: PAFAH1B3 inh, PAFAH1B2 inh, pPAFAH inh, PAFAH2 inh)
O=C(COC(=O)c1ccccc1SCC(=O)N1CCCC1)NC1CCCCC1	PAFAH2 inh 82.5 | PAFAH2 FP conf 73.3
O=C(Nc1ccc([N+](=O)[O-])cc1Cl)c1cc(Cl)ccc1O	none
COc1ccc(OC)c(CCNC(=O)CN2C(=O)CCSc3ccccc32)c1	PAFAH2 inh 35.7 | PAFAH2 FP conf inactive
O=C(NC1CCCC1)C1c2ccccc2OCC(=O)N1CCCN1CCOCC1 (stereo not drawn)	none (no result: PAFAH1B3 inh, PAFAH1B2 inh, pPAFAH inh, PAFAH2 inh)
Nc1ccc(C(=O)OCC(=O)N2CCc3ccccc3C2)cc1[N+](=O)[O-]	PAFAH2 inh 50.9 | PAFAH2 FP conf 45.7
CC(=O)O[C@H]1C=C[C@@H](NC(=O)OC(C)(C)C)C1	none (no result: PAFAH1B3 inh, PAFAH1B2 inh, pPAFAH inh, PAFAH2 inh)
C=CCN1C(=O)[C@]2(OCCC=C[C@H]2C)c2cc(OC)ccc21	none (no result: PAFAH1B3 inh, PAFAH1B2 inh, pPAFAH inh, PAFAH2 inh)
CC(=O)Oc1cccc(-c2nc3ccccc3c(=O)o2)c1	PAFAH2 inh 40 | PAFAH2 FP conf inactive
CCC1CCC2(CC1)SCC(=O)N2c1ccccc1 (stereo not drawn)	none (no result: PAFAH1B3 inh, PAFAH1B2 inh, PAFAH2 inh)
O=C(O)CN=C(NS(=O)(=O)c1ccc(Cl)cc1)c1ccccc1	PAFAH2 inh 35 | PAFAH2 FP conf inactive
Cc1ccc(C(C)C)c(OCc2ccc(C(=O)N/N=C/c3cccc(O)c3O)cc2)c1	PAFAH1B3 inh 33, pPAFAH inh 54 | pPAFAH confirm 52 | PAFAH1B3 conf FP inactive

Compound activity: PubChem, The Scripps Research Institute Molecular Screening Center
